Measurements taken from paper PMC10078363 (Journal of Pineal Research, 2022).
Like-named read-outs stand apart in the source and are kept apart here.

Legend:
[1] = Transepithelial transport assay in parental MDCK‐II cells; assay type: in vitro ADME, canine; conditions: dog, with Ko143 1 µM
How it was run: (§1)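 MDCK-II monolayers, parental or transduced with an ABCG2 variant, in Hanks' balanced salt solution with 25 mM HEPES. Both sides are refreshed with or without Ko143 (1 µM). Test compound (8–10 µM) is added to one side, and the opposite side is sampled at 1, 2, 3 and 4 h. Analysis is by HPLC-UV at 310 nm. Ratio is apically directed % over basolaterally directed % at 4 h; n ≥ 3, mean ± SD.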

murine Abcg2 [2] = target: T1, murine Abcg2 (Mus musculus, UniProt Q7TMS5); assay: Transepithelial transport assay in MDCK‐II cells transduced with murine Abcg2; assay type: in vitro ADME; conditions: mAbcg2 MDCK‐II, +Ko143 (1 µM); Mel 10 µM, 6‐SO‐Mel 8 µM, 6‐OH‐Mel 10 µM
T1 sequence (Q7TMS5 1-657): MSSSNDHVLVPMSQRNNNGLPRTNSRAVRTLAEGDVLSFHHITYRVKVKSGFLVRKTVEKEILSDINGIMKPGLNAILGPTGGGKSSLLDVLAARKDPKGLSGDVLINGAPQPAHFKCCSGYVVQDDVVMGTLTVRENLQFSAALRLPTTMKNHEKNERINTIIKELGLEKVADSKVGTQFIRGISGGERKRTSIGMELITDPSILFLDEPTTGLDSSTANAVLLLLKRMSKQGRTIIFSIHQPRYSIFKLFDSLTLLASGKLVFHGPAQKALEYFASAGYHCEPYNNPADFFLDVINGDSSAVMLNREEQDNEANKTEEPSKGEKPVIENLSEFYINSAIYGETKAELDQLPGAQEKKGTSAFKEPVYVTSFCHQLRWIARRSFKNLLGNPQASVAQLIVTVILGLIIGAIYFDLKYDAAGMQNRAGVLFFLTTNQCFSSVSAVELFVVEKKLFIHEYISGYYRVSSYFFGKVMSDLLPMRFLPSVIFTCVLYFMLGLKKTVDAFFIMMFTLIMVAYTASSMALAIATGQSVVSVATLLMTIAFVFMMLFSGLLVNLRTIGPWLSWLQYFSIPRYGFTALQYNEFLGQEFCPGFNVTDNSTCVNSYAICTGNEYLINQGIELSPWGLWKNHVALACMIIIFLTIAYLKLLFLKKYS
How it was run: as §1

ovine ABCG2 = assay: Transepithelial transport assay in MDCK‐II cells transduced with ovine ABCG2; assay type: in vitro ADME; conditions: oABCG2 MDCK‐II, +Ko143 (1 µM); Mel 10 µM, 6‐SO‐Mel 8 µM, 6‐OH‐Mel 10 µM
How it was run: as §1

human ABCG2 = assay: Transepithelial transport assay in MDCK‐II cells transduced with human ABCG2; assay type: in vitro ADME; conditions: with Ko143 1 µM
How it was run: as §1

murine Abcg2 [3] = assay type: in vivo; conditions: male, FVB/N, mouse, plasma, oral, 10 mg/kg body weight, Abcg2−/− male mice, 1 h after oral melatonin 10 mg/kg
How it was run: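 Male Abcg2−/− and wild-type mice (FVB/N background, n = 8) are dosed orally in the morning with 10 mg/kg melatonin in 10% ethanol/40% PEG/50% saline. Plasma and tissues are taken at 1 h. Samples are precipitated with acetonitrile, then a melatonin-d4 internal standard is added. Analysis is LC-MS/MS on C18 with a water/methanol gradient (1 mM ammonium formate, 0.01% formic acid). Hydroxylated metabolites are reported as arbitrary units. Groups are compared by t-test or Mann–Whitney.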

murine Abcg2 [4] = target: T1, murine Abcg2; assay type: in vivo, mice; conditions: 30 min after i.v. melatonin 10 mg/kg
murine Abcg2 [5] = assay type: in vivo, mice; conditions: female, FVB/N, mouse, intravenous, 10 mg/kg body weight, Abcg2−/− lactating female mice, 30 min after i.v. melatonin 10 mg/kg
[6] = wild‐type lactating female mice

efflux ratio at 4 h [1] | Relative efflux transport ratio (basal to apical % / apical to basal %) at 4 h (murine Abcg2 [2]) | Relative efflux transport ratio (basal to apical % / apical to basal %) at 4 h (ovine ABCG2) | efflux ratio at 4 h (human ABCG2) | concentration at 1 h (murine Abcg2 [3]) | Fold higher milk concentration/levels in wild‐type compared with Abcg2−/− (murine Abcg2 [4]; lactating female mice) | concentration at 30 min (murine Abcg2 [5]; milk, Milk concentration) | Kp at 30 min (murine Abcg2 [5]; milk, Milk to plasma ratio) | concentration at 30 min (murine Abcg2 [5]; plasma, Plasma concentration) | Milk levels (relative abundance) (murine Abcg2 [4]; Abcg2−/− lactating female mice) | Milk to plasma ratio (relative abundance) (murine Abcg2 [4]; Abcg2−/− lactating female mice) | Fold higher milk to plasma ratio in wild‐type compared with Abcg2−/− (murine Abcg2 [4]; lactating female mice) | Milk levels (relative abundance) (murine Abcg2 [4]; [6]) | Milk to plasma ratio (relative abundance) (murine Abcg2 [4]; [6]) | Structure (SMILES)
1.05 ± 0.06 | 1.00 ± 0.06 | 0.99 ± 0.11 | 1.02 ± 0.07 | 9.39 ± 4.59 ng/mL | almost twofold | 6340 ± 3870 ng/mL | 0.02 ± 0.01 | 288000 ± 89300 ng/mL |  |  |  |  |  | COc1ccc2[nH]cc(CCNC(C)=O)c2c1 [melatonin]
 |  |  |  |  | around twofold |  |  |  | 1.42 ± 0.66 arbitrary units | 1.75 ± 0.29 arbitrary units | around twofold | 2.90 ± 1.24 arbitrary units | 3.68 ± 1.34 arbitrary units | COc1ccc2[nH]c(O)c(CCNC(C)=O)c2c1 [2‐OH‐Mel, 2‐hydroxymelatonin]
